Screening data: PubChem BioAssay, several laboratories
APP 5'UTR act = activators of APP 5'UTR luciferase reporter, primary screen, SH-SY5Y cells; SH-SY5Y APP 5'UTR luciferase reporter, luminescence; zero percent = DMSO vehicle wells; actives 1% (n = 190,000); activation, % at 2 µM;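 active means activation above a set limit, based on mean plus 3 SD of controls, cut at about 140% in these data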
MDM2 E3 inh = MDM2-luciferase reporter signal enhancers, primary screen, MDM2 E3 ligase inhibitor project, cell-based, luminescence, 1536-well. E3 ubiquitin-protein ligase Mdm2 (Homo sapiens), Q00987. AID 1230, 2008. actives 0.11% (n = 210,000). cell-based MDM2 ubiquitination luciferase reporter, 2 h; 0 = plate control, 100 = twice control, blank-subtracted. signal enhancement, % at 5 µM;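 active means signal enhancement of 30% or more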;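 further: luminescence tracks abundance of the self-degrading MDM2-luciferase fusion protein; higher signal means inhibition of MDM2 E3 ligase activity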
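Material: Stable MDM2–luciferase fusion reporter cells | Amount: 2000 cells seeded into each well | Dosing: One concentration, 5 µM, with 0.2% DMSO | Incubation: 4 h cell settling then 2 h compound exposure, 37 °C | Measured by: Luciferase luminescence | Read-out basis: % enhancement relative to plate controls after blank subtraction | Benchmarks: Control and blank well means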
PERK inh = block of dimerizer-induced PERK translation repression, primary screen, PERK inhibitor project, CHO PERK-DD cells, SEAP luminescence, HTS; Eukaryotic translation initiation factor 2-alpha kinase 3 (Homo sapiens), Q9NZJ5; CHO PERK-DD fusion, SEAP luminescence translation reporter; inhibition, % at 5.6 µM; actives 0.17% (n = 220,000); AID 1416, 2008;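 active means inhibition above the mean inhibition of all tested compounds plus 3 SD, set separately per screening campaign, cut at about 2.9% in these data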;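 further: PERK kinase domain activated by AP20187 dimerizer at 100 nM; 0% = DMSO with dimerizer and 100% = rapamycin at 8.4 µM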
AHR act = AHR activators, primary screen, cell-based, luminescence, luciferase reporter, human; Aryl hydrocarbon receptor (Homo sapiens), P35869; AHR-responsive luciferase reporter cells; activation, % at 5 µM; actives 2.5% (n = 320,000); in the data active means activation above about 47%;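 further: 0% = vehicle wells and 100% = reference agonist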
Target sequence (P35869 whole entry, looked up): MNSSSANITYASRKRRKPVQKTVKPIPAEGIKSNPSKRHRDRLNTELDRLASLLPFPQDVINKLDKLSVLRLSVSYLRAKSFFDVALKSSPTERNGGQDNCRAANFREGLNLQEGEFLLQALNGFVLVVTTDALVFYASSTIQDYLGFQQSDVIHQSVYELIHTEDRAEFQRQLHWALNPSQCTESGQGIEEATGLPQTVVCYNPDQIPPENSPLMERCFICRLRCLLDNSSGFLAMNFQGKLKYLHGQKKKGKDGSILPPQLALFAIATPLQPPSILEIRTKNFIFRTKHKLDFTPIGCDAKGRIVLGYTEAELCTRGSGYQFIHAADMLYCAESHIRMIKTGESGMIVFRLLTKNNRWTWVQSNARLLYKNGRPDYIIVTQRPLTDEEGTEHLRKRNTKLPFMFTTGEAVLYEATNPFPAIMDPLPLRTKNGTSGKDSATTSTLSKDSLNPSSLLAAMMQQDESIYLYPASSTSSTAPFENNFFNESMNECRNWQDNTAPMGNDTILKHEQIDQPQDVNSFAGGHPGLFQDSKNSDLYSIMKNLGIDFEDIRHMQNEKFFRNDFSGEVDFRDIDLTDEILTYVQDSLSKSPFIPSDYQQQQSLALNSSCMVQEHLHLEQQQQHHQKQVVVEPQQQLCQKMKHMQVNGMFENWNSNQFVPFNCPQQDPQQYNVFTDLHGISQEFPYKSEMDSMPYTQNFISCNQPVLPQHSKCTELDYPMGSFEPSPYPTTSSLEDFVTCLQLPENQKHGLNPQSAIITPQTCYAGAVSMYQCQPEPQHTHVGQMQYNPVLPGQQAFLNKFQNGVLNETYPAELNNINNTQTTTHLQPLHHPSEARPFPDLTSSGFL
NF-kB expr up = activators of NF-kB expression in neurons, primary screen, cell-based, HTS | human neuronal cells, NF-kB reporter expression; hits give high values | fold change at 12.5 µM | actives 1.6% (n = 190,000); in the data active means fold change above about 3.3
STAT1 act = STAT1 signaling activators, primary screen, cell-based, HTS, luciferase reporter. NIH 3T3 STAT1-luciferase reporter, IFN-gamma, luminescence; 100% = IFN-gamma alone, no compound. activation (% of control), % at 5.5 µM. actives 2.6% (n = 200,000);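 active means activation above the screen-wide mean activation plus 3 SD, cut at about 130% in these data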;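 further: raw ratio to IFN-gamma control signal so 100% means no change and 0% no light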
The depositor's hits bear a star; nt = no result shown. This is a sample that favours compounds with a hit; in the whole collection about 4.5% have one here.

SMILES | APP 5'UTR act | MDM2 E3 inh | PERK inh | AHR act | NF-kB expr up | STAT1 act
c1ccc(-c2nc(-c3ccco3)cs2)nc1 | 29 | 10 | 0 | 1 | 0.71 | 130*
COc1ccc(C(=O)C[n+]2ccc3ccccc3c2C)cc1 | nt | -16 | -1 | 59* | nt | nt
O=S(=O)(Cc1ccccc1)NCC1CCCN(Cc2ccc3nonc3c2)C1 (stereo unspecified) | -7 | -3 | 1 | 5 | 1.1 | 100
CCOc1ccc(/C=C/C(=O)c2c(O)c3ccccc3oc2=O)cc1 | 6 | -6 | 2 | 6 | 1.1 | 100
O=C(c1ccc(Cl)cc1)c1coc2ccc(O)cc12 | 129 | 7 | 0 | -3 | 8.8* | 107
COc1ccc(S(=O)(=O)n2ccnc2C)c(C)c1C | nt | nt | nt | 0 | nt | nt
O=C(NN=C1C2CC3CC1CC(Cl)(C3)C2)c1cccs1 | 141* | -8 | 1 | 22 | 1.4 | 128
O=C(Nc1nnc(-c2ccc(Br)cc2)o1)c1cccc(N2C(=O)CCC2=O)c1 | nt | nt | nt | 15 | nt | nt
COCCNC(=O)c1cc2c(-c3ccc(Cl)cc3)nn(C)c2s1 | 16 | -1 | -1 | 59* | 0.74 | 106
NC1=NC(=O)/C(=C\C=C\c2ccccc2)S1 | 19 | 8 | -1 | -2 | 1.5 | 134*
COc1cc(/C=N\NC(=O)c2sc(N)nc2C)cc(OC)c1OC | 3 | -11 | 0 | 62* | 0.78 | 104
CN(CCc1cnn(C)c1)Cc1cn[nH]c1-c1ccc(-c2ccccc2)cc1 | 18 | -6 | 0 | 21 | 1.4 | 115
c1ccc(-c2noc(CC3CCCCC3)n2)nc1 | 133 | -13 | 1 | 4 | 3 | 133*
N/C(=N\OC(=O)c1cc(Cl)ccc1Cl)c1cccnc1 | 8 | -7 | 0 | 34 | 2 | 125
N#C/C(=C(/O)COC(=O)c1ccc(C#N)cc1)c1nc2ccccc2s1 | -8 | 1 | 0 | 122* | 1.2 | 89
CCCn1nnc(NC(=S)NC(=O)c2ccccc2OC)n1 | nt | nt | nt | 57* | nt | nt
CC/C(=N\NC(=O)c1c(-c2ccccc2)noc1C)c1ccc(C)o1 | 4 | 17 | 0 | -1 | 1.1 | 92
O=C(CN1CCN(c2ccc(F)cc2)CC1)Nc1ccccc1C(=O)NCCc1ccccc1 | nt | nt | nt | 25 | nt | nt
N=C1C(c2nc3ccccc3s2)=C(O)CN1C1CCC(O)CC1 (stereo unspecified) | nt | 3 | 0 | 40 | nt | nt
Cc1ccc(NC(=O)CN2C(=O)N/C(=C/c3ccc4c(c3)OCCO4)C2=O)cc1 | nt | nt | nt | 7 | nt | nt
O=C(CSC1=NS(=O)(=O)c2ccccc2N1)Nc1ccccc1F | nt | nt | nt | 0 | nt | nt
C/C(CC(=O)Nc1cccc(C(F)(F)F)c1)=N/NC(=O)C(=O)NCCO | nt | -9 | 1 | 2 | nt | nt
CC(C)COc1ccc(-c2nnc(-c3ccco3)o2)cc1 | 187* | -79 | 1 | -7 | 4.3* | 116
CN(C)C=NC(=O)c1cc(C(=O)c2ccc(Cl)cc2)c[nH]1 | 2 | -12 | 0 | 5 | 1.1 | 109
COc1ccc2c(C(=O)NCc3ccc4c(c3)OCO4)c(-c3ccc(S(C)(=O)=O)cc3)sc2c1 | nt | nt | nt | 1 | nt | nt
SMILES | APP 5'UTR act | MDM2 E3 inh | PERK inh | AHR act | NF-kB expr up | STAT1 act
O=C1C2C3c4ccccc4C(c4ccccc43)C2C(=O)N1c1nc(-c2ccccc2)cs1 (stereo unspecified) | -18 | -9 | 0 | 0 | 1.1 | 106
CCN(CC)CC(=O)Nc1nc(-c2ccc(Cl)cc2)cs1 | -12 | -13 | -2 | 23 | 1.1 | 103
Cc1ccc(NS(=O)(=O)c2cccc(C(=O)NNC(=O)c3cccn3C)c2)c(C)c1 | nt | nt | nt | 2 | nt | nt
COc1ccc2oc(C(=O)C3CC3)c(N)c2c1 | 83 | -20 | 1 | 34 | 2.6 | 140*
COc1ccc(Cl)cc1/C=C/c1ccc2cccc(O)c2n1 | nt | nt | nt | 66* | nt | nt
O=C(Nc1ccc2c(c1)oc1ccccc12)N1CCOCC1 | 74 | -21 | 1 | 1 | 3.8* | 140*
Cn1ncc2c1ncn1nc(CCc3ccccc3)nc21 | 29 | -29 | 1 | 4 | 3.8* | 142*
CCOC(=O)Cn1nc(NC(=O)c2ccc3c(c2)OCO3)cc1C | nt | nt | nt | 23 | nt | nt
Cc1ccc(SCC(=O)Nc2ccc(-c3nc4ccccc4[nH]3)cc2)cc1 | 8 | 0 | 2 | 16 | 1.4 | 132*
c1ccc(CN=C2NN=C(c3ccccc3)CS2)cc1 | 19 | -10 | 0 | 7 | 1.9 | 138*
Cc1c(/C=N/NC(=O)c2ccc(O)cc2)c2ccccn2c1C(=O)c1ccc(F)cc1 | 7 | 4 | -1 | 4 | 0.31 | 100
COc1ccccc1NC(=O)c1ccc(S(=O)(=O)NCc2ccco2)cc1 | nt | nt | nt | 18 | nt | nt
COc1ccccc1NC(=O)c1cc(OC)c(OC)cc1[N+](=O)[O-] | 7 | -18 | 2 | 8 | 1.1 | 97
Cc1ccc(NC(=S)NCc2ccco2)c(C)c1 | nt | 5 | 1 | 2 | nt | nt
Cc1ccc(-n2c(SCC(N)=O)nc3c(c2=O)C2(CCCC2)Cc2ccccc2-3)cc1 | -4 | -4 | 1 | 0 | 1.1 | 96
Cc1ccc(C(=O)O/N=C(\N)c2ccc(Br)cc2)cc1 | 36 | -5 | 1 | -6 | 3.8* | 137*
CCc1ccc2[nH]c(O)c(N=Nc3nc(-c4ccccc4)cs3)c2c1 | -13 | -9 | 0 | 63* | 1.1 | 111
CN(CC(=O)N1CCc2ccccc21)S(=O)(=O)c1cccs1 | 11 | -9 | -1 | 34 | 1.8 | 130*
CC(=O)Nc1ccc(/C(C)=N\NC(=O)c2ccc(-c3ccccc3)cc2)cc1 | 0 | 1 | 1 | 14 | 2.6 | 103
CN1CCN(Cc2cc(Cl)c3cccnc3c2OC(=O)c2cccs2)CC1 | -4 | 2 | 0 | 15 | 13* | 91
O=C(Nc1ccc(Br)cc1)c1cc2ccccn2n1 | nt | nt | 1 | 57* | nt | nt
COCCOC(=O)C1=C(C)OC(N)=C(C#N)C1c1cc2cccc(C)c2nc1Cl (stereo unspecified) | -1 | 7 | 0 | 5 | 1 | 90
CCc1cccc(CC)c1NC(=O)C1SC(=Nc2ccccc2C)C(c2nc3ccccc3s2)=C1N (stereo unspecified) | 9 | -19 | -1 | 54* | 1.2 | 102
Cn1c(=NC(=O)COc2ccccc2)sc2ccccc21 | 58 | -12 | 0 | 2 | 3.6* | 148*
